Published values gathered from unrelated publications.
Lines come from different studies, so protocols differ.
Target: Serine/threonine-protein kinase DCLK2 (DCLK2, Homo sapiens, UniProt Q8N568)
Residues used in one study (Q8N568 1-766): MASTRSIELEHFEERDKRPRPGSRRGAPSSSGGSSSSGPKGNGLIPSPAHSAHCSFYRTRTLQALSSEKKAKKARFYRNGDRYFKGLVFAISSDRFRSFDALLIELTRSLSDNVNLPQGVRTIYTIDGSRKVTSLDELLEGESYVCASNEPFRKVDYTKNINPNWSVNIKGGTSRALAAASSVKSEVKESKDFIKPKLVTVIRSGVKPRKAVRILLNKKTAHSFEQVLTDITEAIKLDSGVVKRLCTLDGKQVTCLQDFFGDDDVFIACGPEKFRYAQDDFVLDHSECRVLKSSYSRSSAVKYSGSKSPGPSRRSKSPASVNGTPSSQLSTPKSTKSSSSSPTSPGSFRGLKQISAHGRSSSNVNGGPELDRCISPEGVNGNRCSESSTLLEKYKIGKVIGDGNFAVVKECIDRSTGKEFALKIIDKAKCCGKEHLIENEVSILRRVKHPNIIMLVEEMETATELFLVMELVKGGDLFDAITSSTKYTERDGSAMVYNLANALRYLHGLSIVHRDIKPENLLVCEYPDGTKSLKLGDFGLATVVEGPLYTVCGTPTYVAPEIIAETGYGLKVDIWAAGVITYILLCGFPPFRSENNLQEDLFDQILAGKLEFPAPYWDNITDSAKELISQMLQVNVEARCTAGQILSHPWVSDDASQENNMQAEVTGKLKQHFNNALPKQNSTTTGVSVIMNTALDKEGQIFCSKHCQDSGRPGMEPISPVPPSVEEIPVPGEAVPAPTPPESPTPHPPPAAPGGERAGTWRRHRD

CCN1CCN(Cc2ccc(C(=O)Nc3ccc(C)c(Oc4ccc5c(c4)CC(=O)N5)c3)cc2C(F)(F)F)CC1 — remaining binding (binding, competition with immobilised ligand; 1 µM): 92%
Cc1cc(-n2nc(Cc3cc(F)cc(C(F)(F)F)c3)nc2C)ccc1C(N)=O — remaining binding (cell-free assay, competition with immobilised ligand; 1 µM): 100%
C=CC(=O)N1CCC(C(=O)NCC(=O)N2CCN(c3nc(-c4cnc(N)nc4C(F)F)nc(N4CCOCC4)n3)CC2)CC1 — remaining binding (binding, competition with immobilised ligand; 1 µM): 98%
F[C@@H]1CCN(c2nccc(-c3cnn4ncccc34)n2)C1 — remaining binding (binding; 1 µM): 88%
Cn1nc(C(F)(F)F)cc1-c1cnc(N2CCc3cc(S(=O)(=O)Nc4c(F)cc(Cl)cc4F)cc(N4CCCC4=O)c32)nc1 — remaining binding (cell-free assay, competition with immobilised ligand; 1 µM): 100%
FC(F)(F)Oc1cccc(-c2cnc3ccc(-c4ccncc4)nn23)c1 — remaining binding (cell-free assay, competition with immobilised ligand; 5 µM): 100%
O=C(NCCCN1CCOCC1)c1ccc(Nc2ncc(Cl)c(-c3ccc(Cl)s3)n2)cc1 — remaining binding (binding, competition with immobilised ligand; 1 µM): 78%
CN(c1nccc(-c2cnn3ncccc23)n1)C1CC1 — remaining binding (binding; 1 µM): 100%
CNC(=O)[C@@H]1CC[C@@H](n2c(-c3ccc4cnccc4c3)nc3ccc(C(=O)NCc4cccc(C(N)=O)c4)cc32)C1 — remaining binding (binding, competition with immobilised ligand; 1 µM): 100%
Nc1ncc2c(n1)-c1c([nH]c3ccc(C#CC4CC4)cc13)CCCC2 — remaining binding (binding, competition with immobilised ligand; 1 µM): 89%
c1cnn2ncc(-c3ccnc(N4CCC45COC5)n3)c2c1 — remaining binding (binding; 1 µM): 78%
O=C(Nc1c[nH]nc1C(=O)NC1CCNCC1)c1cc(F)cc(F)c1 — remaining binding (binding, competition with immobilised ligand; 1 µM): 100%
O=C1NC(c2ccccn2)Sc2ccccc21 (stereo not shown) — remaining binding (cell-free assay, competition with immobilised ligand; 1 µM): 92%
Cc1cnc(Nc2ccc(C(=O)N3CCC(N4CCCC4)CC3)cc2)nc1-c1cc2ccccc2s1 — remaining binding (binding, competition with immobilised ligand; 1 µM): 100%
CN(C)CC#Cc1ccc(OCCCc2sc(N3CCc4cccc(C(=O)Nc5nc6ccccc6s5)c4C3)nc2C(=O)O)c(F)c1 — remaining binding (cell-free assay, competition with immobilised ligand; 1 µM): 100%
COc1cc(C(=O)N2CCC(N3CCN(C)CC3)CC2)ccc1Nc1ncc2c(n1)N(C)c1ccccc1C(=O)N2C — remaining binding (binding, competition with immobilised ligand; 10 µM): 0.45%
CCC(=O)N[C@H]1CC[C@@H](C(=O)N(C)c2ccc(-c3nc4ccccc4o3)cc2)C1 — remaining binding (cell-free assay, competition with immobilised ligand; 1 µM): 98%
CN(CCCC(F)(F)F)c1nccc(-c2cnn3ncccc23)n1 — remaining binding (binding; 1 µM): 88%
O=C(c1ccc(Nc2ncc(Cl)c(-c3ccc(Cl)s3)n2)cc1)N1CCC(N2CCCC2)CC1 — remaining binding (binding, competition with immobilised ligand; 1 µM): 90%
